We go through one compound from ChEMBL document CHEMBL3872208, “Synthesis and pharmacological characterization of novel N-(trans-4-(2-(4-(benzo[d]isothiazol-3-yl)piperazin-1-yl)ethyl)cyclohexyl)amides as potential multireceptor atypical antipsychotics” (Eur J Med Chem, 2016).

The structures appear in SMILES notation. The source made the active and inactive calls. A value given as a limit tells only on which side of the number the result lay.

Series [1] deals with Rattus norvegicus. Nature of the series: Cognitive enhancement effect in Sprague-Dawley rat assessed as reversal of PCP-impaired performance by measuring increase in time spent exploring novel object in comparison to familiar object at 0.1 to 0.2 mg/kg, po administered 60 mins prior to test by novel object recognition assay.
A short description of series [2]: Cmax in Sprague-Dawley rat plasma at 0.5 mg/kg, iv administered as single dose by LC-MS/MS analysis. Format: ADME, organism-based. Further details: dose 0.5 mg/kg, route intravenous. A digest of the protocol: (§1)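 Male SD rats, single dose: 0.5 mg/kg i.v. or 2.0 mg/kg p.o. Vehicle is 5% DMSO, 10% Solutol HS 15 and 85% PBS. Heparinized blood is sampled at 5, 15 and 30 min and at 1, 2, 4, 8 and 24 h after dosing. Plasma is reported in ng/mL and brain in ng/g. F is derived from the p.o. and i.v. arms.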

Series [3] addresses T1, 5-hydroxytryptamine receptor 2A (Homo sapiens, UniProt P28223). Nature of the series: Agonist activity at 5-HT2A receptor (unknown origin) expressed in CHOK1 cells co-expressing G-alpha 15 by Fluo-4 dye based FLIPR assay. Format: cell-based, CHO-K1.
In series [4] the target is T2, D(3) dopamine receptor (Homo sapiens, UniProt P35462). Nature of the series: Antagonistic activity at D3 receptor (unknown origin) expressed in cell membranes assessed as inhibition of quinpirole-induced response after 40 mins by [35S]GTPgammaS binding assay. Type of series: functional. A digest of the protocol: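 Membranes (20 mg membrane protein as printed) incubated 40 min at 30 °C in 50 mM Tris pH 7.4, 5 mM MgCl2, 1 mM EDTA, 100 mM NaCl, 1 mM DTT. Mix contained 0.1 nM [35S]GTPγS, GDP, quinpirole as agonist and varied compound concentrations. Nonspecific binding was taken with Gpp(NH)p. Reaction stopped with ice-cold buffer, then GF/C filtration and scintillation counting. Mean IC50 from two experiments, eight concentrations in duplicate.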
T2 sequence (P35462 whole entry): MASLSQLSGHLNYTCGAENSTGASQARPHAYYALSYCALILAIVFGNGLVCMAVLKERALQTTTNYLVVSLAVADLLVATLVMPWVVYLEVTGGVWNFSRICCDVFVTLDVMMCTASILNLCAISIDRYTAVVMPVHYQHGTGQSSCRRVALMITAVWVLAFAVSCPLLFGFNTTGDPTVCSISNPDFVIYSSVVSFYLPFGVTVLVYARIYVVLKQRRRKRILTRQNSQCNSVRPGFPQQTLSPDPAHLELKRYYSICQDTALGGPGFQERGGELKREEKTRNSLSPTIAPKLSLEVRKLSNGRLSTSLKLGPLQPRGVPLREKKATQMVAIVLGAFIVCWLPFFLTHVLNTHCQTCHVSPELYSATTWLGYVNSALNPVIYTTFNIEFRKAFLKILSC
In general terms: GTPγS is a poorly hydrolysed GTP analogue; its binding reports G protein activation.

Series [5] in a line: Apparent clearance in Sprague-Dawley rat plasma at 0.5 mg/kg, iv administered as single dose by LC-MS/MS analysis. Format: ADME, organism-based. The conditions noted are these: read-out: CL(app) (converted). A digest of the protocol: as §1
Series [6] has as its system Rattus norvegicus. Nature of the series: Toxicity in Sprague-Dawley rat assessed as cataleptogenic effect by measuring time spent in cataleptic position at 1 to 10 mg/kg, po measured after 0.5 to 2 hrs. Type of series: organism-based. As to conditions: in vivo. The method, boiled down: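 Male SD rats (180–250 g, n = 7) dosed orally at 1.0, 3.0 or 10.0 mg/kg. Forepaws placed on a bar 0.9 cm in diameter, 11 cm high, at 30, 60 and 120 min after dosing. Time held is expressed as a percentage of the 60 s maximum (mean ± SEM).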

The nature of series [7]: AUC (0 to t) in Sprague-Dawley rat brain at 0.5 mg/kg, iv administered as single dose by LC-MS/MS analysis. Format: ADME, organism-based. A digest of the protocol:
as §1

The test system of a further series is CHO. Nature of the series: Selectivity ratio of Ki for displacement of [3H]spiperone from recombinant human D2L receptor expressed in CHO cell membranes to Ki for displacement of [3H]methyl-spiperone from recombinant human D3 receptor expressed in CHO cell membranes. A digest of the protocol:
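D2L binding: CHO membranes (16 µg protein) with 0.3 nM [3H]methyl-spiperone in 50 mM Tris-HCl pH 7.4, 120 mM NaCl, 10 mM MgCl2, 1 mM EDTA, with butaclamol for nonspecific binding. D3 binding: membranes (8 µg) with 0.3 nM [3H]methyl-spiperone in the same Tris buffer with 5 mM KCl, 5 mM MgCl2, 5 mM EDTA, with (+)butaclamol for nonspecific binding. Both run 60 min at 22 °C, then GF/B filtration. Ki by Cheng–Prusoff; ratio is D2 Ki/D3 Ki.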

Series [8] relates to Rattus norvegicus. Nature of the series: Antipsychotic activity in Sprague-Dawley rat assessed as inhibition of conditioned avoidance behavior at 1.0 to 2.0 mg/kg, ip administered as single dose measured after 1 hr. Type of series: functional, organism-based. The method, boiled down:
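Male SD rats (150–180 g, 6 per group) trained in automated shuttle-boxes; only rats exceeding 80% avoidance were used. Single i.p. dose of 1.0 or 2.0 mg/kg given 1 h before a 20-trial session. Read-out is percentage of avoidance (mean ± SEM, n = 6), compared with the vehicle group.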

Series [9] can be described thus: Cmax in Sprague-Dawley rat brain at 2 mg/kg, po administered as single dose by LC-MS/MS analysis. Format: ADME, organism-based. Further details: dose 2 mg/kg, route oral. The method, boiled down: as §1
Series [10] in a line: Half life in Sprague-Dawley rat plasma at 2.0 mg/kg, po administered as single dose by LC-MS/MS analysis. Format: ADME, organism-based. The method, boiled down: as §1
Series [11] is described as follows: Oral bioavailability in Sprague-Dawley rat plasma at 2 mg/kg administered as single dose by LC-MS/MS analysis. Type of series: ADME, organism-based. A digest of the protocol:
as §1

Series [12] in a line: Tmax in Sprague-Dawley rat brain at 2 mg/kg, po administered as single dose by LC-MS/MS analysis. Type of series: ADME, organism-based. A digest of the protocol:
as §1

Series [13] deals with T2, D(3) dopamine receptor. As to conditions: 10 uM.
A short description of series [14]: Half life in Sprague-Dawley rat plasma at 0.5 mg/kg, iv administered as single dose by LC-MS/MS analysis. Format: ADME, organism-based. A digest of the protocol: as §1
Series [15] is described as follows: Ratio of AUC (0 to t) in Sprague-Dawley rat brain to plasma at 2 mg/kg, po. Type of series: ADME, organism-based. The conditions noted are these: brain and plasma, read-out: Ratio AUC. The method, boiled down: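 Male Sprague-Dawley rats given the test compound once orally at 2.0 mg/kg. Vehicle was 5% DMSO, 10% Solutol HS 15 and 85% PBS. Heparinized blood sampled at 5, 15, 30 min and 1, 2, 4, 8, 24 h after dosing; brain concentrations also measured (ng/g). Ratio is brain AUC0-t over plasma AUC0-t.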

The target in series [16] is T3, D(2) dopamine receptor (Homo sapiens, UniProt P14416). Nature of the series: Displacement of [3H]spiperone from recombinant human D2L receptor expressed in CHO cell membranes after 60 mins by scintillation counting method. (Displacement assays read how much labelled ligand stays bound in the presence of the test substance.)
T3 sequence (P14416 whole entry): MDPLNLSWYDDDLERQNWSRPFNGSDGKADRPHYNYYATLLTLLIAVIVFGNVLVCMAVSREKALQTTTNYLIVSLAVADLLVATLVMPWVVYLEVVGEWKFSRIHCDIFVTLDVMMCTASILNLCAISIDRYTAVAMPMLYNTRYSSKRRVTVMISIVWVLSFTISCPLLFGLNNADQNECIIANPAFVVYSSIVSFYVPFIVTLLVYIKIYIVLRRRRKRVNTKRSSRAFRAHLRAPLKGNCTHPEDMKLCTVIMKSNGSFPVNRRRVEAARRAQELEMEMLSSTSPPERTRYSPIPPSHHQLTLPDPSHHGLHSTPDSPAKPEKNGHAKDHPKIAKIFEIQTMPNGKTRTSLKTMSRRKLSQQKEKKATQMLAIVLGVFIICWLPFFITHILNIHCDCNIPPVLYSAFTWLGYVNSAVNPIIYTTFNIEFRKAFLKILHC
Series [17] is described as follows: AUC (0 to t) in Sprague-Dawley rat plasma at 2 mg/kg, po administered as single dose by LC-MS/MS analysis. Format: ADME, organism-based. A digest of the protocol:
as §1

Series [18] deals with T1, 5-hydroxytryptamine receptor 2A. The conditions noted are these: CHO-K1, 10 uM.
Series [19] in a line: Half life in Sprague-Dawley rat brain at 0.5 mg/kg, iv administered as single dose by LC-MS/MS analysis. Format: ADME, organism-based. The method, boiled down:
as §1

In series [20] the target is T3, D(2) dopamine receptor. Nature of the series: Agonist activity at D2 receptor (unknown origin) expressed in CHOK1 cells co-expressing G-alpha 15 by fluo-4 dye based FLIPR assay. Type of series: cell-based, CHO-K1.
Series [21] can be described thus: AUC (0 to t) in Sprague-Dawley rat plasma at 0.5 mg/kg, iv administered as single dose by LC-MS/MS analysis. Format: ADME, organism-based. The method, boiled down: as §1
A short description of series [22]: Apparent clearance in Sprague-Dawley rat plasma at 2 mg/kg, po administered as single dose by LC-MS/MS analysis. Type of series: ADME, organism-based. As to conditions: read-out: CL(app) (converted). A digest of the protocol: as §1

T1 sequence (P28223 whole entry): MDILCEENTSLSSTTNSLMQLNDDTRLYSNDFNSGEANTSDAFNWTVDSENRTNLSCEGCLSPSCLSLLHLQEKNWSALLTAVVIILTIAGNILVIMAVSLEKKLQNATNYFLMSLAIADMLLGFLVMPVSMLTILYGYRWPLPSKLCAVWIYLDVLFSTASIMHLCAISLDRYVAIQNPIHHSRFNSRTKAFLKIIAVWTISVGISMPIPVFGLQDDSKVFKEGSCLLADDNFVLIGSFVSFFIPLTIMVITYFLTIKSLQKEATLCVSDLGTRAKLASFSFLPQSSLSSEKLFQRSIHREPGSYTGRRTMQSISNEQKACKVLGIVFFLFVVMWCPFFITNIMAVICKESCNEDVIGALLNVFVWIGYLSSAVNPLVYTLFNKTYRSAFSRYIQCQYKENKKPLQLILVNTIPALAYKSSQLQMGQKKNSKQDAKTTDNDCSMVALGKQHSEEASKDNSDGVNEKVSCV

As a reminder, the Cmax is the highest concentration seen after dosing. A word on the EC50: it is the concentration needed to bring the measured effect to its halfway point. A low value points to a more potent agent. As usually defined, the IC50 is the point on the concentration scale where inhibition reaches its midpoint. What is called AUC(0-t) is the area under the concentration-time curve up to a stated or last time point. A high value points to high exposure. What is called inhibition is the share of the control response that was lost under treatment. As a reminder, the half-life is the time needed for the level to fall by half in the phase considered. For orientation: bioavailability means the share of a dose that reaches the circulation, judged against a reference dose that is usually intravenous. The low end stands for poor availability, the high end for good availability. The Tmax is the time at which the peak concentration occurs. For orientation: Ki means the dissociation constant of the complex between target and ligand, obtained from inhibition or displacement. With `O=C(N[C@H]1CC[C@H](CCN2CCN(c3nsc4ccccc34)CC2)CC1)c1ccco1`, the result with Rattus norvegicus [1] was Active. Besides, the Cmax in series [2] was 135 ng/mL; in [9] it was 52.8 ng/mL. The EC50 (in series [3]; on D(2) dopamine receptor [20]) was more than 10 µM in each case. Further, at D(3) dopamine receptor [4], the IC50 is 1.39 nM. The clearance in series [5] is 76.7 mL/min/kg. Also, the Activity entry in the series on Rattus norvegicus [6] was “Non-Toxic”. In addition, the AUC(0-t) came to 1070 ng·h/mL in series [7], 55 ng·h/mL in [17] and 106 ng·h/mL in series [21]. Moreover, the Ratio Ki in the series on CHO came out at 22.3. The inhibition entry with Rattus norvegicus [8] is “Active”. Further, the half-life in series [10] was 102 min; in series [14], 48 min; in series [19] it was 948 min. For the same compound, in series [11], the bioavailability stood at 13%. The Tmax in series [12] was 2 h. The values for the inhibition (against D(3) dopamine receptor [13]; in series [18]) were 98.6% and 97%, respectively. Moreover, the Kp in series [15] is 16.1. Also, on D(2) dopamine receptor [16], the Ki turned out to be 2.9 nM. Further, the CL/F in series [22] is 582 mL/min/kg.
